In all, about 96,000 compounds went through this assay and about 140 (0.15%) were called active. This is one part of a sample in which actives are shown more often than they occur. Values without a mark were called inactive.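 The calls were made as follows: active = mean replicate inhibition above about 25%, with at least 55% of replicates also reaching it (limit read from the data, passing the limit was not always enough); inconclusive = only one of those two conditions met; inactive = neither condition met.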

The target of the experiment is Lysine-specific demethylase 4C (Homo sapiens) (UniProt Q9H3R0). Kind of experiment: inhibitors of GASC-1 (KDM4C) histone demethylase, primary screen, biochemical, single concentration HTS (AID 720574). The conditions noted are these: GST-KDM4C 2-372, H3K9me3 peptide, LANCE TR-FRET; at 12.5 µM; hits give high values. Summed up: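 reagent = H3K9me3 peptide substrate, Fe(II), 2-oxoglutarate | system = GST-tagged GASC-1 (JMJD2C) catalytic fragment, aa 2-372 | amount = enzyme final amount 10 nM | read-out = Fall in 671/618 emission ratio as inhibition | medium = HEPES buffer, pH 7.5, plus ascorbate | schedule = 30 min reaction, 60 min detection, RT | measured by = LANCE TR-FRET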
Lysine-specific demethylase 4C (Homo sapiens), sequence (Q9H3R0 2-372 limits assumed): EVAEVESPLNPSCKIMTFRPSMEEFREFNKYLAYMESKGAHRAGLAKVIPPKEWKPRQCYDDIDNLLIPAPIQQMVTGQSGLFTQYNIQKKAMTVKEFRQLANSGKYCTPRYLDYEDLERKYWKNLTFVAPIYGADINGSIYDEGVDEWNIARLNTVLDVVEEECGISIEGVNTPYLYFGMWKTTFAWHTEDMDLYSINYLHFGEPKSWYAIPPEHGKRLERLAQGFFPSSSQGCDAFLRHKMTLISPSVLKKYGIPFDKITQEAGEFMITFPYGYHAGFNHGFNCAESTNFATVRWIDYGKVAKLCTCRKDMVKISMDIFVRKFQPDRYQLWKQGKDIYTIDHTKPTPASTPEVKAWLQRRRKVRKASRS
In general terms: Time-resolved FRET reads energy transfer from a long-lived donor to a nearby acceptor.
One may read the inhibition as the relative decrease from the control value, in per cent. As to `O=C(C1CCC1)N1C[C@@H]2N[C@H](C1)C2c1ccc(-c2cncnc2)cc1` (some centres undefined), the inhibition was 0.917%.

In the case of `C[C@@H]1CN([C@@H](C)CO)C(=O)c2cc(C#C[C@@H](C)O)cnc2O[C@H]1CN(C)CC1CCOCC1`, the inhibition is 4.17%.

Turning to `CCCN1[C@@H]2c3ccc(-c4ccccc4)c(=O)n3C[C@@H]2[C@@H](CO)[C@@H]1C(=O)N(C)C`, the inhibition is 0.941%.

As for `Cc1ccc(S(=O)(=O)N[C@H]2CC[C@@H](CC(=O)N3CCc4ccccc4C3)O[C@H]2CO)cc1`, the inhibition is 0.126%.

With `O=C(C[C@@H]1C[C@@H]2c3cc(NS(=O)(=O)c4ccccc4)ccc3O[C@@H]2[C@@H](CO)O1)NC1CCCCC1`, the inhibition is -0.944%.

Take `O=C(CN1CCOCC1)N1CC(=O)N2[C@H](C1)[C@H](c1ccc(/C=C/c3ccccc3)cc1)[C@@H]2CO`: the inhibition is 0.257%.

As to `CO[C@H]1CN(C)C(=O)c2ccc(NC(=O)C3CC3)cc2OC[C@H](C)N(CCc2ccccc2)C[C@@H]1C`, the inhibition is 0.468%.

In the case of `CN1C(=O)c2cc(NC(=O)C3CCC3)ccc2OC[C@@H]2O[C@@H](CC(=O)NCc3ccccc3F)CC[C@@H]21`, the inhibition is -1.68%.

For the molecule `COC(=O)C[C@H]1CC[C@H]2[C@@H](COc3ccc(NC(=O)Nc4cccc(F)c4)cc3C(=O)N2C)O1`, the inhibition is -1.5%.

On to `C[C@H](CO)N1C[C@H](C)[C@@H](CN(C)S(=O)(=O)c2ccccc2)OCCCC[C@H](C)Oc2ccc(NC(=O)NC3CCCCC3)cc2C1=O`, for which the inhibition is 0.616%.

Turning to `C[C@H]1CN([C@@H](C)CO)C(=O)c2cccc(NC(=O)CCCCCC(=O)Nc3ccccc3N)c2O[C@@H]1CN(C)C(=O)NC1CCCCC1`, the inhibition is 0.11%.

For `COc1ccccc1S(=O)(=O)N[C@@H]1CC[C@@H](CCn2cc(C3CCCCC3)nn2)O[C@H]1CO`, the inhibition is 0.124%.

Consider `O=C(C[C@@H]1CC[C@H]2[C@@H](COC[C@@H](O)CN2S(=O)(=O)c2cccc(F)c2)O1)NCCCN1CCOCC1`, for which the inhibition is -0.281%.

In the case of `C/C=C/c1ccc([C@H]2[C@@H](CO)N(C(C)=O)[C@H]2CN(C)S(C)(=O)=O)cc1`, the inhibition was 1.96%.

Consider `CCC(=O)Nc1ccc2c(c1)C(=O)N(C)[C@@H]1CC[C@H](CC(=O)NCc3ccccc3)O[C@H]1CO2`, for which the inhibition was 1.95%.

As to `COc1ccc2c3c([nH]c2c1)[C@@H](CO)N(Cc1ccccc1)CC31CCN(Cc2cncnc2)CC1`, the inhibition is -1.85%.

As to `COCC(=O)N1CC2(C1)CN(C(=O)COC)[C@@H](CO)c1c2c2ccc(OC)cc2n1C`, the inhibition is 2.79%.

Turning to `O=C(Cc1ccncc1)N1CC[C@@H]2[C@@H](CO)Nc3ccc(C4=CCCCC4)cc3[C@@H]21`, the inhibition is 0.328%.

For the molecule `C[C@H](CO)N1C[C@H](C)[C@@H](CN(C)C(=O)c2ccncc2)Oc2cc(/C=C/c3ccccc3)ccc2S1(=O)=O`, the inhibition was -4.23%.

`CCC(=O)N1[C@H](C(=O)OC)[C@@H](CO)[C@@H]2Cn3c(ccc(-c4cccc(F)c4)c3=O)[C@@H]21`: the inhibition is 1.8%.

Consider `CN(C)CC(=O)N1[C@@H](CO)[C@H](c2ccccc2)C12CN(C(=O)c1cccc(F)c1)C2`, for which the inhibition is -0.471%.

`C[C@H](CO)N1C[C@H](C)[C@@H](CN(C)Cc2ccc(-c3ccccc3)cc2)Oc2ccc(NC(=O)Cn3cnnn3)cc2C1=O`: the inhibition was -1.72%.

As for `COCC(=O)NC[C@@H]1[C@@H](c2ccc(C3=CCCC3)cc2)[C@@H](CO)N1C(C)=O`, the inhibition is 3.61%.

In the case of `Cc1cccc(S(=O)(=O)N2C[C@@H](O)COC[C@H]3O[C@H](CC(=O)N4CCN(C)CC4)CC[C@@H]32)c1`, the inhibition was -1%.

For the molecule `COc1cccc(S(=O)(=O)N[C@@H]2C=C[C@H](CC(=O)NC3CCC3)O[C@@H]2CO)c1`, the inhibition was -0.615%.

Consider `CC=Cc1ccc2n(c1=O)C[C@@H]1[C@@H](CO)[C@H](C(=O)N[C@H](C)c3ccccc3)N(C(=O)c3cnccn3)[C@H]21` (mixture of isomers), for which the inhibition was 0.423%.

Regarding `CC(C)NC(=O)N[C@@H]1CC[C@@H](CCNS(=O)(=O)Cc2ccccc2)O[C@@H]1CO`, the inhibition was -0.501%.

For `COc1ccc(NC(=O)N(C)C[C@@H]2Oc3ccc(NS(=O)(=O)c4ccc(C)cc4)cc3CC(=O)N([C@@H](C)CO)C[C@H]2C)cc1`, the inhibition is 6.92%.

In the case of `N[C@@H]1CC[C@H](CCn2cc(C3CC3)nn2)O[C@@H]1CO`, the inhibition was 57.3% (active).

As to `C[C@H]1CN([C@@H](C)CO)C(=O)c2cc(C#Cc3ccccc3F)cnc2O[C@H]1CN(C)C`, the inhibition was 28.4% (active).

As for `CN1CCN(C(=O)C[C@@H]2CC[C@@H]3[C@@H](COc4ccc(NC(=O)c5ccc(F)c(F)c5)cc4C(=O)N3C)O2)CC1`, the inhibition is -0.587%.

Turning to `O=C(Nc1ccccc1F)N1CC(=O)N2[C@H](C1)[C@@H](c1ccc(C#CC3CC3)cc1)[C@@H]2CO`, the inhibition was 1.64%.

For the molecule `O=C(Nc1ccccc1F)N[C@@H]1CC[C@@H](CCNC(=O)C2CC2)O[C@H]1CO`, the inhibition was -1.05%.

For `CN1C[C@@H]2[C@H](c3ccccc31)[C@@H](CO)N2C(=O)Nc1ccccc1`, the inhibition is -1.64%.

`O=C(C[C@@H]1C=C[C@@H](NC(=O)c2cccnc2)[C@H](CO)O1)NCc1ccncn1`: the inhibition is 1.05%.

As to `O=C(Cc1ccncc1)N[C@@H]1CC[C@H](CCn2cc(-c3ccccc3F)nn2)O[C@H]1CO`, the inhibition is -1.33%.

Take `CC(C)NC(=O)N1C[C@@H]2[C@H](c3ccccc31)[C@@H](CO)N2Cc1ccc(Cl)cc1`: the inhibition was 1.62%.

With `CO[C@@H]1CN(C)C(=O)c2cc(NC(=O)C3CCCC3)ccc2OC[C@H](C)N(C)C[C@@H]1C`, the inhibition is -0.0185%.

Turning to `COCC(=O)N(C)C[C@H]1Oc2cc(C#C[C@@H](C)O)ccc2S(=O)(=O)N([C@H](C)CO)C[C@H]1C`, the inhibition is 0.918%.

On to `O=C(Cc1ccccn1)N1CC(=O)N2[C@H](C1)[C@@H](c1ccc(-c3ccccc3)cc1)[C@@H]2CO`, for which the inhibition is 1.11%.

With `CC(=O)N1[C@H](CO)[C@H](c2ccc(-c3ccccc3)cc2)[C@H]1CNC(=O)NC(C)C`, the inhibition was -0.299%.

Values taken from PubChem BioAssay AID720574 (Broad Institute, 2013).
